# Shown are actives, neighbours in structure and some others; about 3.9% of the full set was active somewhere.
# TAAR1 agonist – human TAAR1 agonists, primary screen, Fluo-8 calcium fluorescence, CHO RD-HGA16 cells; Trace amine-associated receptor 1 (Homo sapiens), Q96RJ0; vehicle wells 0%, saturating PEA agonist 100%; activation, % at 3 µM; hit rate 0.99% among 360,000;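 active = activation above the mean activation of all test compounds in the run plus 3 SD, cut at about 38% in these data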
# Target sequence (Q96RJ0 whole entry, looked up): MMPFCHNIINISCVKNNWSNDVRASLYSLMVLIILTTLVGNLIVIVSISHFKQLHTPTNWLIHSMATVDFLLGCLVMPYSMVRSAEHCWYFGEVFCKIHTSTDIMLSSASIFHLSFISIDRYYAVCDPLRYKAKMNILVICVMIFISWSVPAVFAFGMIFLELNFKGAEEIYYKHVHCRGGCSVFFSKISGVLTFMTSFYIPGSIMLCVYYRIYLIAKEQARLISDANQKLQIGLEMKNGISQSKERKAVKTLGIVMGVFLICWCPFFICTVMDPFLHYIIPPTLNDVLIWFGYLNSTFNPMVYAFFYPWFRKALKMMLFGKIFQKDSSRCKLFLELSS
#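 System: CHO RD-HGA16 cells carrying human TAAR1 plus Gα16; Incubation: 17-24 h seeding, 75 min 37 °C dye, 30 min RT; Measured by: Fluo-8 fluorescence, 5 s baseline then 140 s kinetic read; Control set: DMSO and PEA EC100; Replication: single well for each compound.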
# CHO parental Ca – ATP-evoked calcium signal inhibitors, parental CHO, primary screen, counter-screen for OX1R antagonist project, cell-based, fluorescence, Fluo-8 calcium dye; AID 463079, 2010; hit rate 0.63% among 330,000; parental CHO-K1, ATP-induced calcium, Fluo-8 fluorescence; inhibition, % at 5.6 µM;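 active = inhibition above that plate's mean sample inhibition plus 3 SD, cut at about 26% in these data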;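 note: 0% = ATP-challenged DMSO wells and 100% = DMSO wells without ATP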
#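 Measured by: calcium-sensitive Fluo-8 fluorescence / Test system: CHO parental line / Controls: ATP-challenged DMSO wells low, unchallenged DMSO wells high / Measure: % inhibition / Compound: single nominal dose of 5.6 µM per compound / Replicates: single well per compound, no replicates / Reagent: ATP as calcium-mobilizing challenge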
# OX1R antag-1 – OX1R (HCRTR1) antagonists, primary screen, fluorescence, CHO/OX1R cells, Fluo-8 calcium, orexin A; Fluo-8 calcium fluorescence; inhibition, % at 5 µM; hit rate 0.43% among 330,000;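 active = inhibition above its plate's threshold, mean inhibition of all tested compounds on the plate plus 3 SD, cut at about 37% in these data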;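 note: 0% = orexin A challenge wells and 100% = SB-334867-A antagonist wells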
# Target sequence (O43613 whole entry, looked up): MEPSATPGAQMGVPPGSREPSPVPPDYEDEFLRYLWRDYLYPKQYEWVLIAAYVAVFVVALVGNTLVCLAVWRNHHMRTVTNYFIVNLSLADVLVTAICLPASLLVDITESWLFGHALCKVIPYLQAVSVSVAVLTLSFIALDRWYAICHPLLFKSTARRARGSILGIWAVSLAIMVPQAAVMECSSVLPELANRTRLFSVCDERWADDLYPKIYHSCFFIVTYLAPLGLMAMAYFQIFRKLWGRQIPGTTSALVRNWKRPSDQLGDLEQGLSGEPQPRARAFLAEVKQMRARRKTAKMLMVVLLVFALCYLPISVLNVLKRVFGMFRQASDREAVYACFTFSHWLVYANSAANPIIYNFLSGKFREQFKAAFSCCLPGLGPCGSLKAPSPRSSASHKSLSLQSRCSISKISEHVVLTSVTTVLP
# OX1R antag-2 – antagonists of human orexin 1 receptor (OX1R); Orexin/Hypocretin receptor type 1 (Homo sapiens), O43613; OX1R-expressing cells, FRET antagonist read-out; inhibition, % at 6.6 µM; hit rate 1.8% among 330,000; in the data active = inhibition mostly above about 38%, no sharp cut-off; inactive = mostly below about 40%;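 note: 0% = agonist challenge alone and 100% = reference antagonist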
# TAAR1 antag – human TAAR1 antagonists, primary screen, Fluo-8 calcium fluorescence, CHO RD-HGA16 cells | Trace amine-associated receptor 1 (Homo sapiens), Q96RJ0 | hit rate 1.5% among 360,000 | inhibition, % at 3 µM | AID 624466, 2012 | antagonist;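 active = inhibition above a per-plate cutoff, the mean inhibition of test compounds on that plate plus 3 SD, cut at about 49% in these data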;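 note: 0% = DMSO plus EC80 beta-PEA response and 100% = DMSO alone without agonist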
#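 Material: RD-HGA16 CHO cells with stable hTAAR1 and Gα16; Dosing: single nominal final test compound concentration of 3 µM; Schedule: seeding 17-24 h prior, 75-min 37 °C, 30-min RT dye loading; Detection: kinetic Fluo-8 calcium fluorescence measurement; Measure: % inhibition from peak post-agonist over basal fluorescence ratio; Benchmarks: vehicle and agonist controls.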
# OX1R Fluo8 conf – OX1R (HCRTR1) antagonists, confirmation, fluorescence, CHO/OX1R cells, Fluo-8 calcium, orexin A. hit rate 38% among 1,100. shares compounds with OX1R antag-1. orexin A calcium Fluo-8 fluorescence. AID 492963, 2010. inhibition, % at 5 µM; in the data active = inhibition above about 29%;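 note: 0% = agonist challenge alone and 100% = reference antagonist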
# CHO Ca counter – ATP-evoked calcium inhibition in parental CHO, counter-screen for OX1R antagonist project, cell-based, fluorescence, CHO-K1, triplicate | shares compounds with OX1R antag-1 | ATP-induced calcium, Fluo-8 fluorescence | inhibition, % at 5.6 µM | hit rate 9.3% among 1,100;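 active = inhibition above a per-plate limit, the mean inhibition of that plate's test compounds plus 3 SD, cut at about 25% in these data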;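 note: 0% = ATP challenge with DMSO and 100% = DMSO without ATP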
# OX1R HTRF confirm – OX1R (HCRTR1) antagonists, confirmation, cell-based, HTRF. shares compounds with OX1R antag-2. OX1R-expressing cells, HTRF antagonist assay. inhibition, % at 6.6 µM. hit rate 49% among 1,800. AID 492964, 2010; in the data active = inhibition above about 55%;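 note: CHO cells expressing OX1R stimulated with orexin A at about EC80; 0% = agonist challenge alone and 100% = reference antagonist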
# CHO-K1 HTRF – signal inhibition in parental CHO-K1 cells, counter-screen for OX1R antagonist project, cell-based, HTRF; shares compounds with OX1R antag-2; HTRF counterscreen; inhibition, % at 6.6 µM; hit rate 48% among 1,800; AID 493232, 2011; in the data active = inhibition above about 17%;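 note: 0% = agonist challenge with vehicle and 100% = vehicle alone without agonist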
# Active calls of the source: *; nt = no result given.
SMILES,TAAR1 agonist,CHO parental Ca,OX1R antag-1,OX1R antag-2,TAAR1 antag,OX1R Fluo8 conf,CHO Ca counter,OX1R HTRF confirm,CHO-K1 HTRF
O=C(OCc1ccccc1)c1c(-c2ccccc2)oc2c1C(OCCO)CCC2 (stereo not given),0.4,nt,nt,nt,-22.4,nt,nt,nt,nt
COc1ccc(Cl)cc1C(=O)OCC(=O)NCCNC(=O)COC(=O)c1cc(Cl)ccc1OC,4.7,1.8,27.6,58.8*,-18.7,25.5,41.8*,70.7*,1.4
CCN(CC(=O)NCc1cccs1)CC(=O)Nc1c(Cl)ccc(C)c1Cl,5.1,-27.3,-11.2,6.0,20.7,nt,nt,nt,nt
CCN(CC)CCCNC(=O)c1cc2cc(Cl)ccc2nc1N,0.1,nt,nt,nt,-7.0,nt,nt,nt,nt
Cc1cc(C(=O)Cn2cnc3ccc(Cl)cc3c2=O)c(C)n1C1CC1,0.6,nt,nt,nt,-7.1,nt,nt,nt,nt
CC1(C)CC(=O)C=C(c2ccccc2-c2ccc3c(c2)OCO3)C1=O,-0.6,nt,nt,nt,-2.1,nt,nt,nt,nt
COc1ccc(CCNC(=O)COc2ccc(-c3ccccc3)cc2)cc1OC,-0.6,-16.2,30.0,74.9*,-12.4,38.0*,38.7*,82.1*,5.5
O=C(CSc1ccccc1F)NC(=O)NC1CCCC1,-2.4,nt,nt,nt,-6.3,nt,nt,nt,nt
CN(C)/C=C/C1=C([N+](=O)[O-])C(c2cccc([N+](=O)[O-])c2)NC(=O)N1 (stereo not given),-0.9,-7.8,36.3,87.8*,-10.8,-0.1,0.9,37.4,28.6*
COC(=O)c1sc(-c2ccc(C(C)(C)C)cc2)cc1NC(=O)c1ccccc1C(=O)O,-0.7,14.9,-12.8,14.1,19.7,nt,nt,nt,nt
COc1ccccc1CN(C)C(=O)COC(=O)c1cc(C)oc1C,-1.0,nt,nt,nt,-13.1,nt,nt,nt,nt
Cc1ccc(N(CC(=O)NCCc2ccccc2)S(=O)(=O)c2c(C)noc2C)cc1,8.5,-26.2,70.2*,84.9*,11.3,43.6*,-30.7,82.2*,-23.2
c1ccc(CN2CC[C@@H](Nc3nccn4ccnc34)C2)cc1,9.0,nt,nt,nt,-4.6,nt,nt,nt,nt
CCOC(=O)c1sc(N)nc1C(C)(C)C,6.3,-10.1,40.9,20.2,-12.1,-1.8,1.2,nt,nt
NC(=O)c1c(NC(=O)c2cc3ccccc3o2)sc2c1CCC2,2.5,-8.3,22.3,105.7*,8.7,5.5,8.8,85.0*,14.0
CCc1nc2c(OCc3ccc(C#N)cc3)cccn2c1N(C)C(=O)c1cccs1,-0.6,nt,nt,nt,-21.7,nt,nt,nt,nt
COc1cccc(CN(C)C(=O)[C@H]2O[C@@H](n3cnc4c(=O)[nH]c(N)nc43)[C@H](O)[C@@H]2O)c1,0.2,nt,nt,nt,1.2,nt,nt,nt,nt
Cc1cnc(NC(=O)c2cc3c(C)nn(-c4ccccc4)c3s2)s1,3.7,-26.8,76.7*,55.8*,8.8,72.8*,-7.9,92.5*,11.7
CCOc1ccc(/C=N/NC(=O)c2cc3c(OC)cc(OC)cc3[nH]2)cc1OC,10.0,-16.6,35.2,80.8*,34.0,41.8*,-0.4,89.2*,14.9
CCCCNC(=O)[C@@H]1CC=C[C@@H]2CCN(Cc3ccc(Cl)c(Cl)c3)C(=O)[C@@H]21,4.5,-10.6,47.5*,90.7*,7.3,28.5,-4.3,75.3*,-1.9
CCOC(=O)C1=C[C@@H](C2CCCCC2)N(S(=O)(=O)c2ccc([N+](=O)[O-])cc2)[C@H]1c1ccccc1,0.8,nt,nt,nt,-10.9,nt,nt,nt,nt
CCc1ccc2c(c1)NC(=O)C2(C)Cc1ccc(C(F)(F)F)nc1 (stereo not given),0.8,nt,nt,nt,-39.3,nt,nt,nt,nt
CC1CCCN(CCOc2ccc(Br)cc2)C1 (stereo not given),13.9,-9.8,0.5,-6.6,-14.6,nt,nt,nt,nt
Cc1cc(C)cc(N(C(=O)c2ccccn2)C(C(=O)NC2CCCCC2)c2cccs2)c1 (stereo not given),-3.2,-23.4,47.9*,64.0*,-20.6,6.3,-16.9,67.3*,0.0
Cc1nc(NC(=O)C(C)(C)C)sc1C(=O)Cn1cc(-c2ccc(C(C)(C)C)cc2)nn1,-1.1,nt,nt,nt,6.7,nt,nt,nt,nt
SMILES,TAAR1 agonist,CHO parental Ca,OX1R antag-1,OX1R antag-2,TAAR1 antag,OX1R Fluo8 conf,CHO Ca counter,OX1R HTRF confirm,CHO-K1 HTRF
Cc1ccc(S(=O)(=O)N(CCCO)CC(O)CON=C2c3ccccc3-c3ccccc32)cc1 (stereo not given),8.4,-6.2,41.9*,72.8*,24.5,26.1,-3.8,75.9*,4.2
Cc1cc(NC(=O)CSc2nc(-c3cccs3)nc3ccccc23)no1,-0.9,0.1,44.8*,61.5*,11.9,16.3,-16.1,82.2*,-5.0
Cc1ccc(C)c(N(CC(=O)NC2CCCC2)C(=O)c2oc(C(C)(C)C)cc2C)c1,3.8,7.3,94.7*,63.2*,-23.7,47.2*,-2.5,71.2*,1.9
COc1cccc(OC)c1C(=O)Nc1cccc(-n2cnnn2)c1,0.9,-18.5,26.0,88.0*,3.1,28.1,-5.4,80.1*,-0.1
NS(=O)(=O)c1cccc(NC(=O)c2cc(=O)c3ccccc3o2)c1,2.5,1.1,2.2,20.5,-28.7,nt,nt,nt,nt
CSCCCc1cn([C@@H](CO)C(=O)NCCCCCCCCCCC(=O)N2CCNCC2)nn1,7.5,-12.6,-20.5,20.0,4.2,nt,nt,nt,nt
COc1ccc(CCNc2cc(=O)[nH]c(N)n2)cc1,nt,-3.7,76.0*,86.1*,nt,11.5,1.8,55.3*,6.1
O=c1c2ccccc2oc2c1ccc1ccccc12,nt,-35.1,55.5*,89.8*,nt,23.4,-21.2,67.6*,-6.3
O=C(O)CN1C(=O)/C(=C/c2cccc(Cl)c2)Oc2ccccc21,1.8,-8.2,32.1,77.4*,-20.6,13.4,-2.7,66.2*,10.8
Fc1cccc(Nc2nc3ccccc3n3cnnc23)c1,-0.5,0.4,36.4,52.9*,-3.1,37.3*,0.4,86.0*,6.1
CN(C)Cc1ccccc1-c1cccc2nccn12,1.6,nt,nt,nt,-20.4,nt,nt,nt,nt

# Compound activity from PubChem BioAssay.
